Assay results as given in ChEMBL document CHEMBL1135810, “Water-soluble, core-modified porphyrins as novel, longer-wavelength-absorbing sensitizers for photodynamic therapy. II. Effects of core heteroatoms and meso-substituents on biological activity” (J Med Chem, 2002).

System: Colon 26
Experiment: Effective concentration required to give 50% cell kill with 4 J/cm**2 of light.(Dark and light induced toxicity towards murine colon carcinoma cell line(COLO-26 cells))
Format: functional, cell-based
Settings: Mus musculus, Colon 26, light or radiation study
Procedure, shortened: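 Colo-26 mouse colon carcinoma cells grown in RPMI 1640 with 10% fetal calf serum at 37 °C, 5% CO2, plated at 5×10^3 cells/well the evening before. Cells were PBS-washed, then kept 24 h at 37 °C in the dark with graded sensitizer in HBSS, washed, and irradiated in PBS with filtered 590–800 nm light (methods state 570–800 nm) to 4 J cm-2. Dark controls were not irradiated. After 24 h in growth medium, MTT survival was read, and EC50 was taken from surviving fraction vs concentration.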

SMILES	EC50 [µM]
O=C(O)COc1ccc(-c2c3nc(c(-c4ccc(F)cc4)c4ccc(s4)c(-c4ccc(F)cc4)c4nc(c(-c5ccc(OCC(=O)O)cc5)c5ccc2s5)C=C4)C=C3)cc1	0.43
O=S(=O)(O)c1ccc(-c2c3nc(c(-c4ccc(F)cc4)c4ccc([se]4)c(-c4ccc(F)cc4)c4nc(c(-c5ccc(S(=O)(=O)O)cc5)c5ccc2[se]5)C=C4)C=C3)cc1	7.9
Cc1ccc(-c2c3nc(c(-c4ccc(S(=O)(=O)O)cc4)c4ccc(s4)c(-c4ccc(S(=O)(=O)O)cc4)c4nc(c(-c5ccc(C)cc5S(=O)(=O)O)c5ccc2s5)C=C4)C=C3)c(S(=O)(=O)O)c1	12
O=S(=O)(O)c1ccc(-c2c3nc(c(-c4ccc(S(=O)(=O)O)cc4)c4ccc(s4)c(-c4ccc(S(=O)(=O)O)cc4)c4nc(c(-c5ccc(S(=O)(=O)O)cc5)c5ccc2s5)C=C4)C=C3)cc1	30
O=C(O)COc1ccc(-c2c3nc(c(-c4ccccc4)c4ccc(s4)c(-c4ccccc4)c4nc(c(-c5ccc(OCC(=O)O)cc5)c5ccc2s5)C=C4)C=C3)cc1	0.15
CN(C)c1ccc(-c2c3nc(c(-c4ccc(S(=O)(=O)O)cc4)c4ccc(s4)c(-c4ccc(S(=O)(=O)O)cc4)c4nc(c(-c5ccc(N(C)C)cc5)c5ccc2s5)C=C4)C=C3)cc1	0.64
O=S(=O)(O)c1ccc(-c2c3nc(c(-c4ccc(S(=O)(=O)O)cc4)c4ccc([nH]4)c(-c4ccc(S(=O)(=O)O)cc4)c4ccc(s4)c(-c4ccc(S(=O)(=O)O)cc4)c4nc2C=C4)C=C3)cc1	> 100
O=S(=O)(O)c1ccc(-c2c3nc(c(-c4ccc(C(F)(F)F)cc4)c4ccc(s4)c(-c4ccc(C(F)(F)F)cc4)c4nc(c(-c5ccc(S(=O)(=O)O)cc5)c5ccc2s5)C=C4)C=C3)cc1	> 100
O=S(=O)(O)c1ccc(-c2c3nc(c(-c4ccc(F)cc4)c4ccc(s4)c(-c4ccc(F)cc4)c4nc(c(-c5ccc(S(=O)(=O)O)cc5)c5ccc2[se]5)C=C4)C=C3)cc1	2.1
O=S(=O)(O)c1ccc(-c2c3nc(c(-c4ccc(F)cc4)c4ccc(s4)c(-c4ccc(F)cc4)c4nc(c(-c5ccc(S(=O)(=O)O)cc5)c5ccc2[nH]5)C=C4)C=C3)cc1	2.1
O=S(=O)(O)c1ccc(-c2c3nc(c(-c4ccc(F)cc4)c4ccc(s4)c(-c4ccc(F)cc4)c4nc(c(-c5ccc(S(=O)(=O)O)cc5)c5ccc2s5)C=C4)C=C3)cc1	1.6
O=S(=O)(O)c1ccc(-c2c3nc(c(-c4ccc(S(=O)(=O)O)cc4)c4ccc([nH]4)c(-c4ccc(S(=O)(=O)O)cc4)c4ccc([nH]4)c(-c4ccc(S(=O)(=O)O)cc4)c4nc2C=C4)C=C3)cc1	125
O=S(=O)(O)c1ccc(-c2c3nc(c(-c4ccc(F)cc4)c4ccc([se]4)c(-c4ccc(F)cc4)c4nc(c(-c5ccc(S(=O)(=O)O)cc5)c5ccc2s5)C=C4)C=C3)cc1	1.2
O=S(=O)(O)c1ccc(-c2c3nc(c(-c4ccc(S(=O)(=O)O)cc4)c4ccc([se]4)c(-c4ccc(S(=O)(=O)O)cc4)c4nc(c(-c5ccc(S(=O)(=O)O)cc5)c5ccc2[se]5)C=C4)C=C3)cc1	> 100
